Compound activity: PubChem BioAssay, several laboratories
This excerpt belongs to a sample that is enriched for hits.
UPR XBP1 act: activators of adaptive arm of unfolded protein response (XBP1) | 330,000 tested, 0.33% active | AID 463104 | CHO-XBP1 luciferase reporter, IRE1-XBP1 UPR activation, luminescence; percent of tunicamycin response, DMSO as zero | activation, % at 20 µM;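 active = versus positive control, 20 µM dose yields 30% or more activation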
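Signal: luciferase luminescence; Assay system: CHO-XBP1 luciferase reporter cells; Amount: one thousand reporter cells per well; Dosing: 20 µM single concentration, DMSO 1%; Benchmarks: high control tunicamycin 10 µg/mL final, low control DMSO vehicle only; Schedule: 6 h compound exposure at 37 °C, 5% CO2; Evaluation: percent activation relative to tunicamycin reference.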
697 NFkB inh: lowers PMA/ionomycin-induced NF-kB signal in 697 B cells; 697 B-cell NF-kB luciferase reporter, 16 h; inhibition, % at 4 µM; 330,000 tested, 0.33% active; in the data active = inhibition above about 35%
UPR CHOP act: apoptotic UPR (CHOP) activation. activation, % at 10 µM. CHO-CHOP luciferase reporter, luminescence; percent of tunicamycin response over DMSO baseline. 330,000 tested, 0.34% active;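 active = at 10 µM dose, activation of 40% or more, normalized to positive control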
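assay system = CHO CHOP reporter cells | amount = 500 CHO-CHOP cells per well | buffer or medium = F12 with 10% FBS | incubation = 16-18 h cell attachment, then 6 h compound exposure, 37 °C | detection = luminescence read with Steady-Glo | read-out = percent activation relative to tunicamycin control | controls = tunicamycin high control, DMSO low control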
Jurkat NFkB inh: lowers PMA/ionomycin-induced NF-kB signal in Jurkat cells; inhibition, % at 4 µM; AID 435003; 330,000 tested, 0.53% active; PMA/ionomycin-induced NF-kB luciferase reporter, luminescence; in the data active = inhibition above about 50%
CHOP inhibitor: inhibitors of CHOP induction in ER stress response; CHO-K1 CHOP-promoter luciferase, tunicamycin-induced, 15-18 h; inhibition, % at 10 µM; AID 2732; 220,000 tested, 3.8% active;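 active = compounds that reduced the stress-induced luciferase reporter signal by more than about 70% of percent inhibition, limit read from the data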
Numbers stand for hits; 0 = inactive; - = no result shown.

SMILES | UPR XBP1 act | 697 NFkB inh | UPR CHOP act | Jurkat NFkB inh | CHOP inhibitor
C=CCn1c(C)cc(C(=O)COC(=O)CNC(=O)c2ccccc2)c1C | 0 | 0 | 0 | 0 | 87.3
CCCCn1c(NC(=O)c2ccccc2Cl)c(C#N)c2nc3ccccc3nc21 | 0 | 0 | 0 | 0 | 0
CC1(C)CC(=O)C(/C=N/c2ncccc2C(=O)O)=C(O)C1 | 0 | 0 | 0 | 0 | 78
NC1=NC(=O)/C(=C/c2c(OS(=O)(=O)c3ccc(Cl)cc3)ccc3ccccc23)S1 | 0 | 0 | 0 | 0 | 94
COc1cccc(NC(=O)NC2CCCCCCC2)c1 | 0 | 0 | 0 | 0 | -
O=C(CSc1nnc2c(n1)[nH]c1ccc(F)cc12)Nc1ccccc1F | 0 | 0 | 0 | 0 | -
CC1CCN(c2ccc([N+](=O)[O-])cn2)CC1 | 0 | 0 | 0 | 0 | 0
O=C(c1ccccc1)c1ccc2c(c1)OCCCO2 | 0 | 0 | 0 | 0 | 0
O=C(Cc1cccc2ccccc12)N/N=C1\CCCc2ccccc21 | 0 | 0 | 0 | 0 | 91.8
Cc1ccc(C(C)C)c(OCc2nc(-c3nonc3N)no2)c1 | 0 | 0 | 0 | 0 | 95
CCOc1ccc(Nc2ncnc3c2cnn3-c2ccccc2)cc1 | 0 | 0 | 0 | 0 | 101.1
O=S(=O)(c1ccc(Cl)cc1)N1CCN(C(=S)Nc2ccc(F)c(Cl)c2)CC1 | 0 | 0 | 0 | 0 | 77.6
COc1ccccc1-c1cc2nc(C)c(CCC(=O)NCc3ccco3)c(C)n2n1 | 0 | 0 | 0 | 0 | 0
O=C(O)c1cc2c(cc1NC(=O)C1CCCC1)OCCO2 | 0 | 0 | 0 | 0 | -
COc1ccccc1C(=O)NC(=O)COC(=O)CNC(=O)c1ccccc1 | 0 | 0 | 0 | 0 | -
C=CCSc1nc2ccccc2n1C(=O)/C=C/c1ccc(OC)c(OC)c1 | - | - | - | - | 109
CCOc1ccc(C(=O)NCCC2=CCCCC2)cc1OCC | 0 | 0 | 0 | 0 | 0
CC(C)(C)c1ccc(CNc2ccc([N+](=O)[O-])cn2)cc1 | - | - | - | - | 87
COc1cc(C2NCC(c3ccc(Cl)cc3Cl)c3c2[nH]c2ccccc32)cc(OC)c1OC (stereo not given) | 0 | 0 | 0 | 0 | 77
CCOC(=O)CC1COCCN1C(=O)c1cc(COc2ccc(F)cc2Cl)on1 (stereo not given) | 0 | 0 | 0 | 0 | -
Cc1occc1C(=O)N/N=C/c1cccnc1 | 0 | 0 | 0 | 0 | 0
CC1Cc2ccccc2N1CC(=O)NC(c1ccccc1)c1ccccc1 (stereo not given) | 0 | 0 | 0 | 0 | 87
Cc1cc(Nc2ccccc2)nc(NCc2ccccc2)n1 | 0 | 0 | 0 | 0 | 0
COc1ccc(S(=O)(=O)Cc2ccc(C(=O)N3CCN(c4cccc(C)c4C)CC3)o2)cc1 | 0 | 0 | 0 | 0 | 71.1
CC(C)Oc1ccc(C(=O)Nc2ccc(NC(=O)c3ccco3)c(Cl)c2)cc1 | 0 | 0 | 0 | 0 | 0
SMILES | UPR XBP1 act | 697 NFkB inh | UPR CHOP act | Jurkat NFkB inh | CHOP inhibitor
Cc1sc2ncn(CC(=O)NCCCC(=O)Nc3ccc(C(C)C)cc3)c(=O)c2c1C | 0 | 0 | 0 | 0 | -
c1ccc2c(c1)OCC(CNc1ncnc3sccc13)O2 (stereo not given) | - | - | - | - | 79
CCOc1cc(/C=N/NC(=O)CCn2nc(C)cc2C)ccc1O | 0 | 0 | 0 | 0 | 0
COc1cc(S(=O)(=O)NCc2ccncc2)ccc1Br | 0 | 0 | 0 | 0 | -
Cn1c(=O)c2c(Nc3ccc(F)cc3)cc(=O)n(-c3ccccc3)c2n(C)c1=O | 0 | 0 | 0 | 0 | 0
O=C1CSC2=NCN(c3ccc4c(c3)OCO4)CN12 | 0 | 0 | 0 | 0 | 94.4
CCOc1ccc(C(=O)NC(Cc2ccccc2)C(=O)OC)cc1 (stereo not given) | 0 | 0 | 0 | 0 | 0
O=C(CCN1C(=O)C2C3C=CC(C3)C2C1=O)Nc1ccc(F)cc1 (stereo not given) | 0 | 0 | 0 | 0 | 86
Cc1cccc(CSCCNC(=O)COc2ccc(Cl)cc2)c1 | 0 | 0 | 0 | 0 | 87
Cc1ccc(OCc2nnc(SCC(=O)CC(=O)Nc3ccccc3)o2)cc1 | 0 | 0 | 0 | 0 | 72.7
CCOc1ccc(-c2cc(CCCC(=O)N3CCN(c4ccc(OC)cc4)CC3)no2)cc1 | 0 | 0 | 0 | 0 | 94
Cc1cc(NC(=O)CSc2nnnn2C2CCCC2)no1 | 0 | 0 | 0 | 0 | 0
C=CCn1c(=NC(=O)c2ccco2)sc2cc(C(=O)OC)ccc21 | 0 | 0 | 0 | 0 | 80
COCCNC(=O)c1cccc(Nc2nc(-c3ccccc3)c3cc(Cl)ccc3n2)c1 | 0 | 0 | 0 | 0 | 82
CCOc1ccc(NS(=O)(=O)c2ccc(NS(=O)(=O)c3ccc(SC)cc3)cc2)cc1 | 0 | 0 | 0 | 0 | 95
COc1ccccc1CCNCc1ccc(OC)c(OCc2ccccc2)c1 | 0 | 0 | 0 | 0 | 81.8
CCCOc1ccc(-c2nnc(-c3ccco3)o2)cc1 | 0 | 0 | 0 | 0 | 0
CN1C(=O)C(C)(C)c2cc(S(=O)(=O)NCc3ccc(C(=O)NCc4ccco4)cc3)ccc21 | 0 | 0 | 0 | 0 | -
Cc1ccccc1Nc1ncnc2c1cnn2-c1ccccc1 | 0 | 0 | 0 | 0 | 72.5
CN(C)C(=O)/C(C#N)=C\c1cc(Br)c(Sc2ccc(Cl)cc2)o1 | - | - | - | - | 79.7
Cc1ccc(-c2cc(-c3ccc(F)cc3)c(C#N)c(N)n2)o1 | 0 | 0 | 0 | 0 | 0
Cc1cccc(N2CCN(C(=O)c3cc4c(=O)n(C)c5ccccc5c4n3C)CC2)c1C | 0 | 0 | 0 | 0 | 79
Cc1cccc(OCCCC(=O)O)c1C | 0 | 0 | 0 | 0 | 70
Cc1cc(NC(=O)C2CC(c3cccc(Br)c3)=NO2)no1 (stereo not given) | 0 | 0 | 0 | 0 | 73.4
O=C(Cc1ccc(Cl)cc1)N/N=C1\CCCc2ccccc21 | 0 | 0 | 0 | 0 | 0
SMILES | UPR XBP1 act | 697 NFkB inh | UPR CHOP act | Jurkat NFkB inh | CHOP inhibitor
CC(=O)Nc1ccc(S(=O)(=O)NCc2ccc(C)cc2)cc1 | 0 | 0 | 0 | 0 | 76
CC(Cc1ccccc1)C(=O)N(C)Cc1cccnc1 (stereo not given) | 0 | 0 | 0 | 0 | 0
COc1cc(SC)ccc1C(=O)Nc1ccc(Cl)cn1 | 0 | 0 | 0 | 0 | 86
CCCCCCc1nc2ccccc2c(=O)n1NC(=O)c1c(O)c2cccc3c2n(c1=O)CCC3 | - | - | - | - | 85
CCCCCn1ccc(=N)cc1 | 0 | 0 | 0 | 0 | 0
CC(=O)c1ccccc1OCC(O)CN1CCN(C(c2ccccc2)c2ccccc2)CC1 (stereo not given) | 0 | 0 | 0 | 0 | 75
CC(C)C(=O)N=c1sc2cc(F)cc(F)c2n1C | 0 | 0 | 0 | 0 | 85.2
